Calls of active or inactive are those of the source. The rule behind the calls is not given here.
Tests used:
[1] = tested on: MCF7; test: Antiproliferative activity against human MCF7 cells assessed as reduction in cell viability after 72 hrs by CellTiter-Glo assay; assay type: functional, cell-based; conditions: MCF7, 72 h
Procedure, shortened: (§1)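 Cells seeded in 96-well plates, left overnight at 37°C, then exposed to a range of test concentrations for 72 h. Viability read by CellTiter-Glo luminescence; IC50 from four-parameter curve fit. Lines kept at 37°C, 5% CO2, in recommended growth medium.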

[2] = tested on: JJN-3; test: Antiproliferative activity against human JJN-3 cells assessed as reduction in cell viability after 72 hrs by CellTiter-Glo assay; assay type: functional, cell-based; conditions: JJN-3, 72 h; procedure, shortened: as §1
[3] = biological target: Proto-oncogene tyrosine-protein kinase Src (Homo sapiens, UniProt P12931); test: Inhibition of SRC1 (unknown origin)
[4] = biological target: Homeodomain-interacting protein kinase 2 (Homo sapiens) (UniProt Q9H2X6); test: Inhibition of N-terminal His6-tagged recombinant human HIPK2 (165 to 564 residues) expressed in baculovirus infected Sf21 cells at 3 uM by filter binding assay relative to control
[5] = biological target: Macrophage-stimulating protein receptor (Homo sapiens) (UniProt Q04912); test: Inhibition of N-terminal GST-tagged recombinant human Ron (983 to end residues) expressed in baculovirus infected Sf21 cells at 0.3 uM by filter binding assay relative to control
Procedure, shortened: (§2)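 Outsourced single-concentration screen in a commercial panel of 233 protein kinases, run as radiometric filter-binding activity assays. Test agent was tested at 0.3 or 3 µmol/L, as given in each line, from a 10 mmol/L DMSO stock. Activity is expressed as percent inhibition relative to control.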

[6] = tested on: NCI-H929; test: Induction of cell cycle arrest in human NCI-H929 cells assessed as decrease in cells accumulation at G2/M phase at 0.03 to 10 uM incubated for 24 to 48 hrs by propidium iodide staining based flow cytometric analysis; assay type: functional; conditions: dose 0.03-10 µM, time lower 24.0 hrs, time upper […]
Procedure, shortened: (§3)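 COLO 205, MCF-7 or NCI-H929 cells seeded in 96-well plates overnight at 37°C, then exposed to DMSO or increasing compound concentrations for 24 or 48 h. Fixed and stained with propidium iodide (Vindelov method), then analysed by flow cytometry for sub-G1, G1, S and G2-M fractions. Experiment repeated twice.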

[7] = biological target: Ribosomal protein S6 kinase alpha-4 (Homo sapiens, UniProt O75676); test: Inhibition of N-terminal His6-tagged recombinant human MSK2 (2 to end residues) expressed in baculovirus infected Sf21 cells by filter binding assay
Ribosomal protein S6 kinase alpha-4, sequence (O75676 whole entry): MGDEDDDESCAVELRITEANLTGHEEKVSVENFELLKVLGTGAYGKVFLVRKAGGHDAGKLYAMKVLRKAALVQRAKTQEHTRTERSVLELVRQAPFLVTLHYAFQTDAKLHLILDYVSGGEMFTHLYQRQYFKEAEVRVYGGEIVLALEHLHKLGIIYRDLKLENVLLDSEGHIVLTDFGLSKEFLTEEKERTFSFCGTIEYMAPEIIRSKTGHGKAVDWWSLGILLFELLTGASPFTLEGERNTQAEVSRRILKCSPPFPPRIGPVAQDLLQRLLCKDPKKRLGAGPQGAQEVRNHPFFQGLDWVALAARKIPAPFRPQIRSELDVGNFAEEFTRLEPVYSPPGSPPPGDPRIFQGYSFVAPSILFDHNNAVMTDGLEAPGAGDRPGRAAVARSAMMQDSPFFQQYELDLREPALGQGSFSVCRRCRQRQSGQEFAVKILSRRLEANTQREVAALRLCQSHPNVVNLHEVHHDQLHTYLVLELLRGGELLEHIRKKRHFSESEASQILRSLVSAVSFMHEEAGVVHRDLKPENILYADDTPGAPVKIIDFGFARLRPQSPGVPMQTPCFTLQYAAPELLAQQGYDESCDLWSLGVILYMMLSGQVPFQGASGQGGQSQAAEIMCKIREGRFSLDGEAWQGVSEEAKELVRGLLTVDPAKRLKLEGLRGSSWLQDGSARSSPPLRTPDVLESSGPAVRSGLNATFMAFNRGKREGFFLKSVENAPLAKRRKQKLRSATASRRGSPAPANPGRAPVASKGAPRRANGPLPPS

[8] = biological target: Serine/threonine-protein kinase B-raf (Homo sapiens, UniProt P15056, V600E); test: Inhibition of B-Raf V600E mutant (unknown origin)
[9] = biological target: Mitogen-activated protein kinase 10 (Homo sapiens, UniProt P53779); test: Inhibition of JNK3 (unknown origin)
[10] = Toxicity in nu/nu CD-1 mouse xenografted with human BXPC-3 cells assessed as reduction in body weight at 30 mg/kg, po for 21 days relative to control; assay type: organism-based; conditions: in vivo, 504 h, time 21 day
[11] = tested on: NCI-H929; test: Induction of cell cycle arrest in human NCI-H929 cells assessed as cells accumulation at S phase at 1 umol/L incubated for 48 hrs by propidium iodide staining based flow cytometric analysis (reference value: 15%); assay type: functional; conditions: dose 1 µmol/L, at 1 µM; procedure, shortened: as §3
[12] = biological target: Serine/threonine-protein kinase PAK 3 (Homo sapiens, UniProt O75914); test: Inhibition of C-terminal His6-tagged recombinant human full-length PAK3 expressed in baculovirus infected Sf21 cells by filter binding assay
[13] = biological target: Tyrosine-protein kinase JAK3 (Homo sapiens, UniProt P52333); test: Inhibition of JAK3 (unknown origin)
[14] = biological target: Tyrosine-protein kinase Fes/Fps (Homo sapiens, UniProt P07332); test: Inhibition of N-terminal His6-tagged recombinant full length human Fes expressed in baculovirus infected Sf21 cells by filter binding assay
Tyrosine-protein kinase Fes/Fps, sequence (P07332 whole entry): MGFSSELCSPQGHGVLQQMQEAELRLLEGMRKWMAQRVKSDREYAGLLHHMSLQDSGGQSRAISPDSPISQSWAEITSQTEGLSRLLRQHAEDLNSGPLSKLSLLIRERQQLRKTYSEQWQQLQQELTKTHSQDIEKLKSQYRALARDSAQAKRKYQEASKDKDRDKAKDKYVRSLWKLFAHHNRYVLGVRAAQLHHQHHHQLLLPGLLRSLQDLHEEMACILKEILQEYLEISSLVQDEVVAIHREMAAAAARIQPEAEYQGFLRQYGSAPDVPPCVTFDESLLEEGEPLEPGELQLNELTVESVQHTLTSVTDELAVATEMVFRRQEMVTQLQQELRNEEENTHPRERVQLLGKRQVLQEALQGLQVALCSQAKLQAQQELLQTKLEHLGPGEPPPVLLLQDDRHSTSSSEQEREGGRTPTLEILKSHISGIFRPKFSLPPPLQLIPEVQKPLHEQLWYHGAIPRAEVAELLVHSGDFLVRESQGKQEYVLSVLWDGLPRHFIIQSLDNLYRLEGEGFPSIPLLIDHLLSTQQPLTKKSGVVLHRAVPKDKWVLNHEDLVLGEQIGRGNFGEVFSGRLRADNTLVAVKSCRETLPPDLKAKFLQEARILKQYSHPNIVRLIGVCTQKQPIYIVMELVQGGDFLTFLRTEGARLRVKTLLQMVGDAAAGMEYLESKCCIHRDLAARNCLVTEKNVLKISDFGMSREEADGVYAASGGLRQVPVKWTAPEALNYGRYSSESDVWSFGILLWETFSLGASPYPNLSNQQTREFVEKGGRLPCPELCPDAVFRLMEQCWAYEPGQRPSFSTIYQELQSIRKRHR

[15] = biological target: Insulin receptor (Mus musculus) (UniProt P15208); conditions: CD-1, dose >= 30.0 mg/kg, route po, time 242.0 min
Insulin receptor (Mus musculus), sequence (P15208 28-748 limits assumed): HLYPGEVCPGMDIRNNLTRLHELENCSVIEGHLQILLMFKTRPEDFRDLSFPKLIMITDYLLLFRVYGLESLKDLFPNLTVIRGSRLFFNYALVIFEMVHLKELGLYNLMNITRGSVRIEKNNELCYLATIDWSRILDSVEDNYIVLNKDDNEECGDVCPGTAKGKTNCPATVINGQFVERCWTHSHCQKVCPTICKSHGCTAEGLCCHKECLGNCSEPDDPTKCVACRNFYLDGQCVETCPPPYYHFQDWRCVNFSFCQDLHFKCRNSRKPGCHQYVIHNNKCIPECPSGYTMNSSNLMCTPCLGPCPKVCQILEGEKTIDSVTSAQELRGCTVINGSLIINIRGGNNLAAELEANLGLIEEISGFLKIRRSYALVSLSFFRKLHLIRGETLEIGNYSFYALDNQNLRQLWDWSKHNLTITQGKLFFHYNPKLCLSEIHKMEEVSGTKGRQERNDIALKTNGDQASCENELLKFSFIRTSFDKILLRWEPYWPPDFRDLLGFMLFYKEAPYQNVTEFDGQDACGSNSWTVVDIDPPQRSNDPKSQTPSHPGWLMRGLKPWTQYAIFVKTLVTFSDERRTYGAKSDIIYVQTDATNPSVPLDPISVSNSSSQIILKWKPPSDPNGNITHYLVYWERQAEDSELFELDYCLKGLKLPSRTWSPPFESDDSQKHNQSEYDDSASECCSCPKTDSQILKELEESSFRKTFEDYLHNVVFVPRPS
Insulin receptor (Mus musculus), sequence (P15208 753-1372 limits assumed): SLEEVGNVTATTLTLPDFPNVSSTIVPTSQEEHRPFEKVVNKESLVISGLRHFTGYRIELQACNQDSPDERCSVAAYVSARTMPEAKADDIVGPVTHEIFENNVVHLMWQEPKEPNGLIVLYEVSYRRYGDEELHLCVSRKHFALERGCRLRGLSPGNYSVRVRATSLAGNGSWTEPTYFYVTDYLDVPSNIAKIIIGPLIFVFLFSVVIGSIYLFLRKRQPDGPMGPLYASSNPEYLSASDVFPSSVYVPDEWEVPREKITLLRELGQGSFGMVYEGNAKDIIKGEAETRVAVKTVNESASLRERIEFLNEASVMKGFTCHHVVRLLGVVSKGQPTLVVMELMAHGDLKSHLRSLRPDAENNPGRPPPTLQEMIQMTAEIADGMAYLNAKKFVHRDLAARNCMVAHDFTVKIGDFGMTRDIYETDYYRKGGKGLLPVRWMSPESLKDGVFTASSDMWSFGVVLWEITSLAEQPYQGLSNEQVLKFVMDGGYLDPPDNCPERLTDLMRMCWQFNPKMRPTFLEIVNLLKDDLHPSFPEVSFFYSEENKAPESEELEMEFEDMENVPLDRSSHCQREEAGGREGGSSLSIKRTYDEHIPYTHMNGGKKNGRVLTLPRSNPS

[16] = biological target: Protein-tyrosine kinase 6 (Homo sapiens) (UniProt Q13882); test: Inhibition of N-terminal His6-tagged recombinant full-length human BRK expressed in baculovirus infected Sf21 cells at 0.3 uM by filter binding assay relative to control; procedure, shortened: as §2
Protein-tyrosine kinase 6 (Homo sapiens), sequence (Q13882 whole entry, looked up): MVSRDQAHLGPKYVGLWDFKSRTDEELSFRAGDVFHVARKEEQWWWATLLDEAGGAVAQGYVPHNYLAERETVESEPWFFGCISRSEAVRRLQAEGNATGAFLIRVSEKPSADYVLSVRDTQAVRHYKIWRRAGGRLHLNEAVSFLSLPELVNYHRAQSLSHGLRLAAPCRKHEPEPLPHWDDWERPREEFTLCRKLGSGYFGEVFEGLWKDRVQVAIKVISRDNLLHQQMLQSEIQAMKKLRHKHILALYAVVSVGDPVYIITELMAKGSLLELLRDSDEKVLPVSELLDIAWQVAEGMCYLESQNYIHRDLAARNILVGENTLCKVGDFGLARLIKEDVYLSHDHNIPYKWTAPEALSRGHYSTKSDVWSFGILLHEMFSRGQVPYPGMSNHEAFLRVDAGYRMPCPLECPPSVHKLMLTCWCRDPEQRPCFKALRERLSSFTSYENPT

[17] = In vivo inhibition of IGF1R in mouse NIH-3T3/LISN cells xenografted in IGF1-stimulated nu/nu CD-1 mouse assessed as reduction in IGF1R phosphorylation at 3.5 umol/L blood compound concentration pretreated for 4 hrs followed by IGF1 stimulation and measured after 10 min by […] relative to control; assay type: functional; conditions: dose 3.5 µmol/L; time 250 min; 4.167 h; at 3.5 µM
Procedure, shortened: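 Female nu/nu CD-1 mice, three per group, bearing ~500 mm3 tumors, given one oral dose of compound or vehicle. At 4 h, 10 µg hIGF-I i.v. via tail vein; saline controls. Tumor and blood taken 10 min later. Tumor lysates in RIPA captured on anti-IGF-IR plates and probed with europium anti-phosphotyrosine. Phospho/total IGF-IR expressed as % of ligand-stimulated control. Blood levels by LC-MS/MS.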

[18] = biological target: Vascular endothelial growth factor receptor 3 (Homo sapiens, UniProt P35916); test: Inhibition of N-terminal GST-tagged recombinant human Flt4 (800 to end residues) expressed in baculovirus infected Sf21 cells by filter binding assay
[19] = biological target: Death-associated protein kinase 3 (Homo sapiens) (UniProt O43293); test: Inhibition of N-terminal GST tagged recombinant human ZIPK (1 to 290 residues) expressed in Escherichia coli at 3 uM by filter binding assay relative to control; procedure, shortened: as §2
[20] = biological target: RAC-alpha serine/threonine-protein kinase (Homo sapiens, UniProt P31749); test: Inhibition of AKT1 (unknown origin)
[21] = biological target: Insulin receptor (Mus musculus) (UniProt P15208); conditions: CD-1, dose 30.0 mg/kg, route po, time 21.0 day
[22] = biological target: Receptor tyrosine-protein kinase erbB-4 (Homo sapiens, UniProt Q15303); test: Inhibition of ErbB4 (unknown origin)
Receptor tyrosine-protein kinase erbB-4, sequence (Q15303 whole entry): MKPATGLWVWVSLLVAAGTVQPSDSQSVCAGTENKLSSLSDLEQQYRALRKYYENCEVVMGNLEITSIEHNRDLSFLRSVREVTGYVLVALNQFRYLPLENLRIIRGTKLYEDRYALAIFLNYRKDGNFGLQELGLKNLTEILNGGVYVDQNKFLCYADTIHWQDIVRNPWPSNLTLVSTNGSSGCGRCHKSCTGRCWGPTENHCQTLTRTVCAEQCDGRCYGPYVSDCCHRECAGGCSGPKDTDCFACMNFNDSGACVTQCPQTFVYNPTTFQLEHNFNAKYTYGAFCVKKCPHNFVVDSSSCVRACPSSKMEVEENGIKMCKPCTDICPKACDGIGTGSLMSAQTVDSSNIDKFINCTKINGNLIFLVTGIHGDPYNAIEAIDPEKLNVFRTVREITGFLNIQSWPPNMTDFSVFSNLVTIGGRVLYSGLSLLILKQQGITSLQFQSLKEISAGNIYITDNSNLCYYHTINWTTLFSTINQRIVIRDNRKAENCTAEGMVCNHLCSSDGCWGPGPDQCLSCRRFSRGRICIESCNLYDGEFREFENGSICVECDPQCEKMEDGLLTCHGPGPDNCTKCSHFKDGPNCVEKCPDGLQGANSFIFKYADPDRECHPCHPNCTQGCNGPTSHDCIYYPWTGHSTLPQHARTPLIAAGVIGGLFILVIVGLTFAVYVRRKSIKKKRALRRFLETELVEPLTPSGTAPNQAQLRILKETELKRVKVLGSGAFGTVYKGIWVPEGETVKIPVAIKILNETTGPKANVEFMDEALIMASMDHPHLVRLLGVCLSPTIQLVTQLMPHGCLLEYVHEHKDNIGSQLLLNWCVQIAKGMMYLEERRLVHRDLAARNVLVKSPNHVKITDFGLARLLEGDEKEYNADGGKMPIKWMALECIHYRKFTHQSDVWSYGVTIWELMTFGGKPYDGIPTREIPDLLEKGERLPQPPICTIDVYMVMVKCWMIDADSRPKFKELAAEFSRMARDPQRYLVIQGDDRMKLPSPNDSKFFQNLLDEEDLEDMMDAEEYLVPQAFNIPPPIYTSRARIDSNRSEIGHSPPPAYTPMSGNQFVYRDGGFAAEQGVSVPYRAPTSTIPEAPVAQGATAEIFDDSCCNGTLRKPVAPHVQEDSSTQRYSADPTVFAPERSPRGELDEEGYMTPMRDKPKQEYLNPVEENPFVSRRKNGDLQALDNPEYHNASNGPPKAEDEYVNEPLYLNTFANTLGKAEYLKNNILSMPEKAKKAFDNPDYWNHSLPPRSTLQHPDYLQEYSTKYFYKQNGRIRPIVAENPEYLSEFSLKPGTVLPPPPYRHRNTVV

[23] = Antiproliferative activity against human HuNS1 cells assessed as reduction in cell viability after 72 hrs by CellTiter-Glo assay; assay type: functional, cell-based; conditions: HuNS1, 72 h; procedure, shortened: as §1
[24] = biological target: Serine/threonine-protein kinase MRCK beta (Homo sapiens) (UniProt Q9Y5S2); test: Inhibition of N-terminal His6-tagged recombinant human MRCKbeta (1 to 473 residues) expressed in baculovirus infected Sf21 cells at 0.3 uM by filter binding assay relative to control
[25] = biological target: Mitogen-activated protein kinase 8 (Homo sapiens, UniProt P45983); test: Inhibition of JNK1 (unknown origin)
[26] = biological target: Protein-tyrosine kinase 6 (Homo sapiens) (UniProt Q13882); test: Inhibition of N-terminal His6-tagged recombinant full-length human BRK expressed in baculovirus infected Sf21 cells at 3 uM by filter binding assay relative to control
[27] = Inhibition of […] N-terminal 6His-tagged full length human P110delta/full length human p85beta expressed in baculovirus infected Sf21 cells at 3 uM by filter binding assay relative to control; conditions: condition cancer
[28] = Antiproliferative activity against human RDES cells assessed as reduction in cell viability after 72 hrs by CellTiter-Glo assay; assay type: functional, cell-based; conditions: RD-ES; procedure, shortened: as §1

Which results are given for CCc1cc(Nc2nccc(-c3c(-c4ccc(OC)c(C(=O)Nc5c(F)cccc5F)c4)nc4ccccn34)n2)c(OC)cc1N1CCC(N2CCN(S(C)(=O)=O)CC2)CC1?
IC50 [1]: 0.137 µM; IC50 [2]: > 30 µM; IC50 [3]: > 10 µM; inhibition [4]: 4%; inhibition [5]: -8%; Activity [6]: Active; IC50 [7]: 3.64 µM; IC50 [8]: > 2 µM; IC50 [9]: > 10 µM; Activity [10]: Non-Toxic; Activity [11]: 3%; IC50 [12]: 0.103 µM; IC50 [13]: 13 µM; IC50 [14]: 0.148 µM; inhibition [15]: Active; inhibition [16]: 25%; inhibition (INH) [17]: 100%; IC50 [18]: 0.159 µM; inhibition [19]: 27%; IC50 [20]: > 10 µM; inhibition [21]: inactive; IC50 [22]: > 25 µM; IC50 [23]: > 30 µM; inhibition [24]: -10%; IC50 [25]: > 10 µM; inhibition [26]: 38%; inhibition at 3 µM [27]: 2%; IC50 [28]: 0.062 µM

Source: ChEMBL document CHEMBL5678798 (Clin Cancer Res, 2009)
